56 compounds from ChEMBL document CHEMBL1148583, “Substituted 2-thioxoimidazolidin-4-ones and imidazolidine-2,4-diones as fatty acid amide hydrolase inhibitors templates” (J Med Chem, 2006) can be followed below.

Structures are written as SMILES. Bounds are passed on as bounds.

The target of experiment [1] is Cannabinoid receptor 1 (Homo sapiens) (UniProt P21554). Put plainly: Displacement of [3H]SR141716A from human CB1 expressed in CHO cells at 10 uM. It is filed as cell-based. An outline of the steps: (§1)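 Membranes from CHO cells expressing hCB1 or hCB2 (40 µg per tube). Radioligand was 1 nM [3H]-SR141716A for CB1 or 1 nM [3H]-CP-55,940 for CB2. Competitor at 10 µM; nonspecific binding defined with 10 µM HU-210. Incubation 1 h at 30 °C in 50 mM Tris-HCl, 3 mM MgCl2, 1 mM EDTA, 0.5% BSA, pH 7.4. Filtered on PEI-treated GF/B and counted. Result is % displacement, ≥3 runs in duplicate, mean ± SEM.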
For orientation: In a radioligand displacement assay an active substance lowers the binding of a labelled ligand.

Experiment [2] addresses Cannabinoid receptor 2 (Homo sapiens) (UniProt P34972). The experiment in a line: Displacement of [3H]CP-55940 from human CB2 expressed in CHO cells at 10 uM. It is filed as cell-based. An outline of the steps: as §1
For experiment [3], the target named is T1, Fatty-acid amide hydrolase 1 (Rattus norvegicus, UniProt P97612).
T1 sequence (P97612 whole entry): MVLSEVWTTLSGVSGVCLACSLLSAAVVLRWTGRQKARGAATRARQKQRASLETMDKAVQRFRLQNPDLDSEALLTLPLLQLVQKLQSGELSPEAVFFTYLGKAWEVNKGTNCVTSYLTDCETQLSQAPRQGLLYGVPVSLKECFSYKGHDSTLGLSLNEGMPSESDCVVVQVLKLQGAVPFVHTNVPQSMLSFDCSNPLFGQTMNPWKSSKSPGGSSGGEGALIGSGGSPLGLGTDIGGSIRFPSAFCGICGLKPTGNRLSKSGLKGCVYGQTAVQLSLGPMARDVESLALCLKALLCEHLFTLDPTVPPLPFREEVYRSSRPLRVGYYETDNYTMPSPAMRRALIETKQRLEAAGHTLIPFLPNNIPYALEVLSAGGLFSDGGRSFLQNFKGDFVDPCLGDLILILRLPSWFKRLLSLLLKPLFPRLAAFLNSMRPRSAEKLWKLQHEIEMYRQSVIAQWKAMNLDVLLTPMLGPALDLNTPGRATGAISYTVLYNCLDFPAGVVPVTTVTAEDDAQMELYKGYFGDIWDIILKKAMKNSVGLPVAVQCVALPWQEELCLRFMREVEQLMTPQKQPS
Put plainly: Inhibitory activity against FAAH in Wistar rat brain homogenate at pH 9.0. It is filed as tissue-based. An outline of the steps: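 Enzyme from male Wistar rat (250-300 g) brain membranes, washed by 36 000g spins and kept at -80 °C. Anandamide hydrolysis at pH 9.0 in 10 mM Tris-HCl, 1 mM EDTA, 0.1% BSA, 37 °C for 10 min. Stopped with cold chloroform/methanol, then the methanol/buffer phase was counted for radioactivity. Inhibition curves run ≥3 times in duplicate; IC50 by nonlinear regression, given as pI50 ± SEM.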

For experiment [4], the target named is T2, Fatty-acid amide hydrolase 1 (Rattus norvegicus) (UniProt P97612).
T2 sequence (whole entry): T1 sequence (P97612 whole entry)
Put plainly: Inhibitory activity against FAAH in rat brain homogenate at 100 uM. The conditions noted are these: wistar. It is filed as tissue-based. An outline of the steps: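 Rat brain membrane homogenate hydrolysing anandamide in 10 mM Tris-HCl, 1 mM EDTA, 0.1% BSA, pH 7.6, at 37 °C for 10 min. Reaction quenched with cold chloroform/methanol; radioactivity counted in the aqueous methanol phase. Compound tested at 100 µM; percent inhibition of FAAH activity reported.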

Sequence of Cannabinoid receptor 1 (Homo sapiens) (P21554 whole entry): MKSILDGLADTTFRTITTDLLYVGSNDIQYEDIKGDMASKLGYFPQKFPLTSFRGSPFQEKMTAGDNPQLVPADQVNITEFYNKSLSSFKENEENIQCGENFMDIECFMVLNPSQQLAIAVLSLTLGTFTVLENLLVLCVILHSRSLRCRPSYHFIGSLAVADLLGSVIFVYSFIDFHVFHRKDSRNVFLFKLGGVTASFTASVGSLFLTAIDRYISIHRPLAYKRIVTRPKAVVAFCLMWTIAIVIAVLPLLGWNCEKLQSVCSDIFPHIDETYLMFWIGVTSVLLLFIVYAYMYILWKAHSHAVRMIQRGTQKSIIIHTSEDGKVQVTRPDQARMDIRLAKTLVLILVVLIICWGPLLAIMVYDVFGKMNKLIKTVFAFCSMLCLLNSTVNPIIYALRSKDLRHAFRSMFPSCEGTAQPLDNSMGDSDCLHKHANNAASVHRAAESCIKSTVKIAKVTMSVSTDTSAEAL
Sequence of Cannabinoid receptor 2 (Homo sapiens) (P34972 whole entry): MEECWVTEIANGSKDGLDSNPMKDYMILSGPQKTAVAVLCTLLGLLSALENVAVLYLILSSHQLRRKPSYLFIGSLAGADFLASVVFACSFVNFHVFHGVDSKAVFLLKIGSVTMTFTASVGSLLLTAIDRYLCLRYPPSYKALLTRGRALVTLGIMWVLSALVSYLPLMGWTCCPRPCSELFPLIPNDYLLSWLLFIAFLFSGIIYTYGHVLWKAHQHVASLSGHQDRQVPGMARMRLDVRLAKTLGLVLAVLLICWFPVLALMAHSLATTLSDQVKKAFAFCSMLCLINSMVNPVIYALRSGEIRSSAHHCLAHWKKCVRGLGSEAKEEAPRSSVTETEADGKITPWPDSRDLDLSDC

Turning to `O=C1NC(c2ccccc2)(c2ccccc2)C(=O)N1CCc1ccccc1`, the Activity in experiment [1] and in experiment [2] was below 20% each time.
Turning to `CCCCCCCCCCCCCCCCN1C(=O)C(c2ccccc2)(c2ccccc2)NC1=S`, the Activity in experiment [1] and in experiment [2] was below 10% each time.
With `CCCCCN1C(=O)C(c2ccccc2)(c2ccccc2)NC1=S`, the Activity in experiment [1] is 27.6%; in experiment [2], below 20%.
Take `O=C1NC(=S)N(c2ccccc2)C1c1ccccc1` (stereo not drawn): the Activity in experiment [1] and in experiment [2] was below 20% in each case.
Turning to `CCCCCCCN1C(=O)NC(c2ccc(Br)cc2)(c2ccc(Br)cc2)C1=O`, the Activity in experiment [1] is 44.8%; in experiment [2], below 20%.
`CCCCN1C(=O)NC(c2ccc(Cl)cc2)(c2ccc(Cl)cc2)C1=O`: the figures for the Activity in experiment [1] and in experiment [2] were 51.2% and below 20%, respectively.
Consider `CCCCCCCCCCCCCCN1C(=O)C(c2ccccc2)(c2ccccc2)NC1=S`, for which the Activity in experiment [1] is below 10%; in experiment [2], below 20%. Inhibition in experiment [3] was half-maximal at 0.891 µM (IC50).
On to `CCCCN1C(=O)CNC1=O`, for which the Activity in experiment [1] and in experiment [2] was below 20% throughout. In experiment [4], the Inhibition was below 10%.
Regarding `CCCCCCN1C(=O)NC(c2ccccc2)(c2ccccc2)C1=O`, the results for the Activity in experiment [1] and in experiment [2] were 29.9% and below 20%, respectively. In addition, the IC50 in experiment [3] was 10 µM.
Regarding `CCCCCCCCN1C(=O)C(c2ccc(Cl)cc2)(c2ccc(Cl)cc2)NC1=S`, the Activity was 36.6% in experiment [1] and below 10% in experiment [2].
Turning to `CCCCCCCCCCCCCCN1C(=O)NC(c2ccccc2)(c2ccccc2)C1=O`, the Activity in experiment [1] and in experiment [2] was below 20% throughout.
On to `O=C1CNC(=O)N1c1ccccc1`, for which the Activity in experiment [1] and in experiment [2] was below 20% in each case. This compound showed an Inhibition in experiment [4] of 23%.
Consider `CCCCN1C(=O)C(c2ccc(Cl)cc2)(c2ccc(Cl)cc2)NC1=S`, for which the Activity in experiment [1] was 72.7%; in experiment [2], below 20%.
Regarding `CC(C)CN1C(=O)C(c2ccccc2)(c2ccccc2)NC1=S`, the Activity in experiment [1] is 34.6%; in experiment [2], below 10%.
As to `CCCCCCCN1C(=O)C(c2ccccc2)(c2ccccc2)NC1=S`, the values for the Activity in experiment [1] and in experiment [2] were 28.8% and below 20%, respectively.
For the compound `CCN1C(=O)C(c2ccccc2)(c2ccccc2)NC1=S`, the Activity in experiment [1] was 40%; in experiment [2], below 10%.
Taken in the same sequence, the figures for `CCCCCCCN1C(=O)C(c2ccc(Br)cc2)(c2ccc(Br)cc2)NC1=S` were 34.2% and below 20%.
Regarding `CCN1C(=O)NC(c2ccccc2)(c2ccccc2)C1=O`, the Activity in experiment [1] and in experiment [2] was below 20% in each case.
Consider `CCCCCCCN1C(=O)C(c2ccccc2)N(c2ccccc2)C1=O` (stereo not drawn), for which the Activity in experiment [1] is 45.6%; in experiment [2], below 20%.
Regarding `O=C1CNC(=S)N1c1ccccc1`, the Activity in experiment [1] and in experiment [2] was below 20% each time. Besides, the Inhibition in experiment [4] is 25%.
For the compound `CCCCCCCN1C(=O)NC(c2ccc(Cl)cc2)(c2ccc(Cl)cc2)C1=O`, the Activity was 42.7% in experiment [1] and below 20% in experiment [2].
In the case of `CCCCN1C(=O)CNC1=S`, the Activity in experiment [1] and in experiment [2] was below 20% each time. The Inhibition in experiment [4] was below 10%.
For `CCCCCCN1C(=O)C(c2ccccc2)(c2ccccc2)NC1=S`, the Activity is 21.9% in experiment [1] and below 20% in experiment [2].
Taken in the same sequence, the figures for `O=C1N(CCCO)C(=S)NC1(c1ccccc1)c1ccccc1` were 20.8% and below 20%.
Take `CCCCCCCN1C(=O)C(c2ccccc2)(c2ccccc2)N(CCCCCCC)C1=S`: the Activity in experiment [1] and in experiment [2] was below 20% each time.
`CCCCCCCCN1C(=O)NC(c2ccc(C)cc2)(c2ccc(C)cc2)C1=O`: the Activity is 24.5% in experiment [1] and below 20% in experiment [2].
Take `O=C1NC(c2ccccc2)C(=O)N1c1ccccc1` (stereo not drawn): the Activity in experiment [1] and in experiment [2] was below 20% in each case.
For the compound `CCCCCCCN1C(=O)CNC1=O`, the Activity in experiment [1] and in experiment [2] was below 20% in each case.
As to `O=C1C(c2ccccc2)NC(=S)N1c1ccccc1` (stereo not drawn), the Activity in experiment [1] and in experiment [2] was below 20% in each case.
`CCCCCCCCCCCCCCCCCCN1C(=O)C(c2ccccc2)(c2ccccc2)NC1=S`: the Activity in experiment [1] and in experiment [2] was below 10% throughout.
On to `CCCCN1C(=O)C(c2ccc(Br)cc2)(c2ccc(Br)cc2)NC1=S`, for which the figures for the Activity in experiment [1] and in experiment [2] were 73.8% and below 20%, respectively.
For `O=C1N(c2ccccc2)C(=S)NC1(c1ccccc1)c1ccccc1`, the results for the Activity in experiment [1] and in experiment [2] were 32.6% and below 20%, respectively.
Regarding `CCCCCCCN1C(=O)C(c2ccc(Cl)cc2)(c2ccc(Cl)cc2)NC1=S`, the values for the Activity in experiment [1] and in experiment [2] were 67.8% and below 20%, respectively.
For the compound `CCCCCCCN1C(=O)C(c2ccccc2)NC1=S` (stereo not drawn), the Activity in experiment [1] and in experiment [2] was below 20% each time.
On to `CCCCCN1C(=O)NC(c2ccccc2)(c2ccccc2)C1=O`, for which the Activity was 21.3% in experiment [1] and below 20% in experiment [2].
In the case of `CCCCCCCC/C=C\CCCCCCCCN1C(=O)C(c2ccccc2)(c2ccccc2)NC1=S`, the Activity in experiment [1] and in experiment [2] was below 10% throughout.
Turning to `CCCCCCCCN1C(=O)NC(c2ccccc2)(c2ccccc2)C1=O`, the Activity is 25.1% in experiment [1] and below 20% in experiment [2].
On the same counts, the results for `O=C1N(Cc2ccccc2)C(=S)NC1(c1ccccc1)c1ccccc1` are 44.7% and below 20%.
Turning to `CCCCCCCCN1C(=O)NC(c2ccc(Br)cc2)(c2ccc(Br)cc2)C1=O`, the Activity in experiment [1] came to 45.1%; in experiment [2] it was 21.1%.
Consider `CCCCCCCCN1C(=O)C(c2ccccc2)(c2ccccc2)NC1=S`, for which the values for the Activity in experiment [1] and in experiment [2] were 38.8% and below 20%, respectively.
For `CCCCN1C(=O)C(c2ccccc2)(c2ccccc2)NC1=S`, the Activity is 42.8% in experiment [1] and below 10% in experiment [2].
As to `COCCCN1C(=O)C(c2ccccc2)(c2ccccc2)NC1=S`, the Activity in experiment [1] is 29.4%; in experiment [2], below 20%.
On to `CCCCCCCCN1C(=O)NC(c2ccc(F)cc2)(c2ccc(F)cc2)C1=O`, for which the results for the Activity in experiment [1] and in experiment [2] were 40.1% and below 20%, respectively.
Turning to `O=C1NC(=O)N(c2ccccc2)C1c1ccccc1` (stereo not drawn), the Activity in experiment [1] and in experiment [2] was below 20% throughout.
As to `O=C1NC(c2ccccc2)(c2ccccc2)C(=O)N1Cc1ccccc1`, the Activity in experiment [1] was 33.7%; in experiment [2] it was below 20%.
On the same counts, the results for `O=C1NC(=O)C(c2ccccc2)(c2ccccc2)N1` are below 20% and below 20%.
In the case of `O=C1NC(c2ccc(Cl)cc2)(c2ccc(Cl)cc2)C(=O)N1Cc1ccccc1`, the Activity in experiment [1] is 72.2%; in experiment [2], below 20%.
As for `CCCCCCCCN1C(=O)NC(c2ccc(Cl)cc2)(c2ccc(Cl)cc2)C1=O`, the Activity in experiment [1] was 39.5%; in experiment [2], below 20%.
Taken in the same sequence, the figures for `O=C1N(CCc2ccccc2)C(=S)NC1(c1ccccc1)c1ccccc1` were 29.3% and below 20%.
Take `CCCCCCCCCCN1C(=O)NC(c2ccccc2)(c2ccccc2)C1=O`: the Activity in experiment [1] and in experiment [2] was below 20% throughout.
For the compound `CCCCN1C(=O)NC(c2ccccc2)(c2ccccc2)C1=O`, the Activity in experiment [1] and in experiment [2] was below 20% throughout.
`CCCCCCCCN1C(=O)NC(c2ccc(OC)cc2)(c2ccc(OC)cc2)C1=O`: the Activity in experiment [1] was 31.2%; in experiment [2], below 20%.
On the same counts, the results for `CCCCCCCCN1C(=O)C(c2ccc(Br)cc2)(c2ccc(Br)cc2)NC1=S` are 23.4% and below 20%.
Consider `O=C1N(Cc2ccccc2)C(=S)NC1(c1ccc(Cl)cc1)c1ccc(Cl)cc1`, for which the Activity was 74.2% in experiment [1] and below 15% in experiment [2].
In the case of `CCCCN1C(=O)NC(c2ccc(Br)cc2)(c2ccc(Br)cc2)C1=O`, the figures for the Activity in experiment [1] and in experiment [2] were 69.2% and 23.1%, respectively.
As to `O=C1NC(=S)NC1(c1ccccc1)c1ccccc1`, the Activity in experiment [1] was below 15%; in experiment [2] it was below 10%.

By IC50 is commonly meant the point on the concentration scale where inhibition reaches its midpoint. A high value points to lower potency. In general, Inhibition refers to the relative decrease from the control value, in per cent.
